Results: ChEMBL document CHEMBL1165965, “Synthesis and structure-activity relationships of 1,2,3,4-tetrahydropyrido[2,3-b]pyrazines as potent and selective inhibitors of the anaplastic lymphoma kinase” (Bioorg Med Chem, 2010)

Tests used:
[1] = target: Serine/threonine-protein kinase PLK2 (Homo sapiens) (UniProt Q9NYY3); assay: Inhibition of PLK2 at 1 uM
[2] = target: T1, Mitogen-activated protein kinase kinase kinase 6 (Homo sapiens) (UniProt O95382); assay: Inhibition of ASK2 at 1 uM
T1 sequence (whole entry): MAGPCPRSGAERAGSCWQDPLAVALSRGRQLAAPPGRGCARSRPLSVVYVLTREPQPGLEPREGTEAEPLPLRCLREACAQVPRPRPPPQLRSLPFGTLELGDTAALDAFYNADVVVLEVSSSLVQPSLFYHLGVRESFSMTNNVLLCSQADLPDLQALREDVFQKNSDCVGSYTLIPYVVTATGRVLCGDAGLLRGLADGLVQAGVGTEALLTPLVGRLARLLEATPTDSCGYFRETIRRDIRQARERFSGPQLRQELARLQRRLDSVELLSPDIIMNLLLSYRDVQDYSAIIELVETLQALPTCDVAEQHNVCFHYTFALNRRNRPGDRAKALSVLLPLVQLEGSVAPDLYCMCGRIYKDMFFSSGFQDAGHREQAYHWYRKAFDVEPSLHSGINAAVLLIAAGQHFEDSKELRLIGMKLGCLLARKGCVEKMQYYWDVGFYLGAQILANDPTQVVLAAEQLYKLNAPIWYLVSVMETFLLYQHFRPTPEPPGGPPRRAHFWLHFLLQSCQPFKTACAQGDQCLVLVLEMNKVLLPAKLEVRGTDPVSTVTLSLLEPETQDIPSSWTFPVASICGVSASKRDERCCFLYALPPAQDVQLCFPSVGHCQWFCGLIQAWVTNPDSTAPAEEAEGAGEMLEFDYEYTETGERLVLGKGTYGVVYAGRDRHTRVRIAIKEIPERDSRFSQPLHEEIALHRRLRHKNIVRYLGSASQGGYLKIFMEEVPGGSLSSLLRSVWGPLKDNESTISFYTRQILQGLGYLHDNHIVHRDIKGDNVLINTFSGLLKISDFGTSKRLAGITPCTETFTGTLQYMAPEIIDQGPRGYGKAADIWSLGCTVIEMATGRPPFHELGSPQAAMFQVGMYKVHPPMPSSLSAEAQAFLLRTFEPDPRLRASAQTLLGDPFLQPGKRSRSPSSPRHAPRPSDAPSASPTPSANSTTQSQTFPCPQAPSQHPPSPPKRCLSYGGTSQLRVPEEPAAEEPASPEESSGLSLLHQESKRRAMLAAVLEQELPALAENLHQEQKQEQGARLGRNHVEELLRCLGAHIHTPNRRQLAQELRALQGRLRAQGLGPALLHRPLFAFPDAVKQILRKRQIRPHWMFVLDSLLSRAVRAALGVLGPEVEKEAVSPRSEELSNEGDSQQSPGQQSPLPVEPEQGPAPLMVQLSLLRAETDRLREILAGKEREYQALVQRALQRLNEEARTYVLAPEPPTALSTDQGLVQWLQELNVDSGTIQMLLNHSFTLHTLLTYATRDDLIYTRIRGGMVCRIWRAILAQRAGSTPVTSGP

[3] = target: Serine/threonine-protein kinase Nek7 (Homo sapiens) (UniProt Q8TDX7); assay: Inhibition of NEK7 at 1 uM
Sequence of Serine/threonine-protein kinase Nek7 (Homo sapiens) (Q8TDX7 whole entry, looked up): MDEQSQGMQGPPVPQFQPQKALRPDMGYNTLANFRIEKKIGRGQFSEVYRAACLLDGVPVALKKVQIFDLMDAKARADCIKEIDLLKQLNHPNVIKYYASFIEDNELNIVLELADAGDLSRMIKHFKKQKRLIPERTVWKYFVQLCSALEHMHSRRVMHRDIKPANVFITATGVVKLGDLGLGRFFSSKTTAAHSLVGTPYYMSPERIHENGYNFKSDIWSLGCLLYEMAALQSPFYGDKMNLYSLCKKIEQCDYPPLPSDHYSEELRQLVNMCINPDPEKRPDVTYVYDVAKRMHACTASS

[4] = target: Leukocyte tyrosine kinase receptor (Homo sapiens) (UniProt P29376); assay: Inhibition of LTK at 1 uM
Sequence of Leukocyte tyrosine kinase receptor (Homo sapiens) (P29376 whole entry): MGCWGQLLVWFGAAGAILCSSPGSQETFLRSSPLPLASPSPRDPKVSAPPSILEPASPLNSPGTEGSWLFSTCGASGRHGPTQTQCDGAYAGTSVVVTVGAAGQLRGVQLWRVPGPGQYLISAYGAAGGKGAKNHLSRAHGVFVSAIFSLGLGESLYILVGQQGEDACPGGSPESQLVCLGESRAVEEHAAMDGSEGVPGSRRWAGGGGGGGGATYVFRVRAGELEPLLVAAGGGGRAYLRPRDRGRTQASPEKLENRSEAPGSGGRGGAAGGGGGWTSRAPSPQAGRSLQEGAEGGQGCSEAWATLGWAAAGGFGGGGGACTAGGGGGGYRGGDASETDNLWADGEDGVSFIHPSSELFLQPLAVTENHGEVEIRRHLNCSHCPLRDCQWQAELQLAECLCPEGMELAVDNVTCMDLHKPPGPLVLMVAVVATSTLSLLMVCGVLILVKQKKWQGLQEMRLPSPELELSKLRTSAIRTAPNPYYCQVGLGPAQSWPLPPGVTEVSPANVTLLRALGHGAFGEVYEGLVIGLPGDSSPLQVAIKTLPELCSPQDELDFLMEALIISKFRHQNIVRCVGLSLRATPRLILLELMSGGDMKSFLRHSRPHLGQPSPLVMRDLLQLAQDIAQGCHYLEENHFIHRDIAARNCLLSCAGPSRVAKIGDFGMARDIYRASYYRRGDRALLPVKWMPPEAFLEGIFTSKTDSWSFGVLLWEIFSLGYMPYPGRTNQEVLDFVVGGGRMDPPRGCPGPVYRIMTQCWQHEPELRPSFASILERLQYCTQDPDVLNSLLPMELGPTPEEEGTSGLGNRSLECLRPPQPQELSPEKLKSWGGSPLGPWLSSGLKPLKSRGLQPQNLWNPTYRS
Summary of the method: (§1)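 Single-concentration screen on the Ambit KINOMEscan platform, run against a panel of 250–400 kinases. Per-kinase inhibition was also summarized as S(90), the fraction of kinases inhibited by more than 90%.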

[5] = target: Platelet-derived growth factor receptor alpha (Homo sapiens) (UniProt P16234); assay: Inhibition of PDGFRA at 1 uM
Sequence of Platelet-derived growth factor receptor alpha (Homo sapiens) (P16234 whole entry): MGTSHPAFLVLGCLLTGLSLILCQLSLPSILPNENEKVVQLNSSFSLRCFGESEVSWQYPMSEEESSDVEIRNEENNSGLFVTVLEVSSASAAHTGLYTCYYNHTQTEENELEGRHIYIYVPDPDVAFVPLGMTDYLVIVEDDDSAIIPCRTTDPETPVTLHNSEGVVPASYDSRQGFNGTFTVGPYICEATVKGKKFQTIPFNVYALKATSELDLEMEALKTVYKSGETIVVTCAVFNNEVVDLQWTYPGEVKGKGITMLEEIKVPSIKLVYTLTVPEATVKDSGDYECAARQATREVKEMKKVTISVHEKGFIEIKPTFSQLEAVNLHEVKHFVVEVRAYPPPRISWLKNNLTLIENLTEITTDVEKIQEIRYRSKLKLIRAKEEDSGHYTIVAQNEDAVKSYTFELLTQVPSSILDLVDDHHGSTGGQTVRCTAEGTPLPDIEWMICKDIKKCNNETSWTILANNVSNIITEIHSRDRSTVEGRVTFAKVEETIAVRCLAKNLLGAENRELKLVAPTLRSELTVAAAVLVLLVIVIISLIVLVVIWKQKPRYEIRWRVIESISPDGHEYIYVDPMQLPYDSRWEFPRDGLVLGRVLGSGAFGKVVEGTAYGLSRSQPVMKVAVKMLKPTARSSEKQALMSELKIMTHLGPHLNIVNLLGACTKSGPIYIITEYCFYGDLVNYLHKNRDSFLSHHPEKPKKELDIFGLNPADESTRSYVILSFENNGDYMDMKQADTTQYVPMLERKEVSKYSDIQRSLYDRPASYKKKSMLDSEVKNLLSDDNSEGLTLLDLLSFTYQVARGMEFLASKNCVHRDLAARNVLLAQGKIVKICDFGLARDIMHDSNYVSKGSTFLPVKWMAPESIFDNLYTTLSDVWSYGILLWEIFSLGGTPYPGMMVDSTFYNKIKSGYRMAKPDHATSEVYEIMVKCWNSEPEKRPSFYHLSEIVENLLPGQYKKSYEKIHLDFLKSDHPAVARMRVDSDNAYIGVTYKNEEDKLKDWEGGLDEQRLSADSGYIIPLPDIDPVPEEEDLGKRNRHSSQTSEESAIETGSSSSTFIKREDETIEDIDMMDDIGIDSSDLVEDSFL

[6] = target: Fibroblast growth factor receptor 3 (Homo sapiens) (UniProt P22607); assay: Inhibition of FGFR3 at 1 uM; summary of the method: as §1
Sequence of Fibroblast growth factor receptor 3 (Homo sapiens) (P22607 23-806 limits assumed): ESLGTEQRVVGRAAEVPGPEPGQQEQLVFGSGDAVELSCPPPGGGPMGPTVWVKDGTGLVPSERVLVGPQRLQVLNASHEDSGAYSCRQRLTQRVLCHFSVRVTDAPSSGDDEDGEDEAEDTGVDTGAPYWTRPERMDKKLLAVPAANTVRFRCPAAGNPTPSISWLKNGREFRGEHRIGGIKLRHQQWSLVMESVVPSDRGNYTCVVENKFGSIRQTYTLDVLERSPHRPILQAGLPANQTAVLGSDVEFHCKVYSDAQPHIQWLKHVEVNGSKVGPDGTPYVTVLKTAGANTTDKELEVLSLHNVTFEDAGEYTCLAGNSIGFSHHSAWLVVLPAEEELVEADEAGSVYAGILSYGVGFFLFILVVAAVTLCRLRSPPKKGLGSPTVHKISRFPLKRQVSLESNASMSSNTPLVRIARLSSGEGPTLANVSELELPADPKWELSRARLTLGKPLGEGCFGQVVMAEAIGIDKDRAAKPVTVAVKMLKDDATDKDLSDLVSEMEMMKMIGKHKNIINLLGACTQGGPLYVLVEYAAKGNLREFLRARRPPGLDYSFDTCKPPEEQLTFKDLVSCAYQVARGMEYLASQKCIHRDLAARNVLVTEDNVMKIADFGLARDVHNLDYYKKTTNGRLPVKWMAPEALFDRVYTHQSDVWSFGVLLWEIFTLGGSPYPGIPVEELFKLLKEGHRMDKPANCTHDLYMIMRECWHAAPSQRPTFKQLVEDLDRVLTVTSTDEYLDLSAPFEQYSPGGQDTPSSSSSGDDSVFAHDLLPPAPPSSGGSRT

[7] = target: Serine/threonine-protein kinase pim-3 (Homo sapiens) (UniProt Q86V86); assay: Inhibition of PIM3 at 1 uM
[8] = target: Interleukin-1 receptor-associated kinase 1 (Homo sapiens) (UniProt P51617); assay: Inhibition of IRAK1 at 1 uM
Sequence of Interleukin-1 receptor-associated kinase 1 (Homo sapiens) (P51617 whole entry, looked up): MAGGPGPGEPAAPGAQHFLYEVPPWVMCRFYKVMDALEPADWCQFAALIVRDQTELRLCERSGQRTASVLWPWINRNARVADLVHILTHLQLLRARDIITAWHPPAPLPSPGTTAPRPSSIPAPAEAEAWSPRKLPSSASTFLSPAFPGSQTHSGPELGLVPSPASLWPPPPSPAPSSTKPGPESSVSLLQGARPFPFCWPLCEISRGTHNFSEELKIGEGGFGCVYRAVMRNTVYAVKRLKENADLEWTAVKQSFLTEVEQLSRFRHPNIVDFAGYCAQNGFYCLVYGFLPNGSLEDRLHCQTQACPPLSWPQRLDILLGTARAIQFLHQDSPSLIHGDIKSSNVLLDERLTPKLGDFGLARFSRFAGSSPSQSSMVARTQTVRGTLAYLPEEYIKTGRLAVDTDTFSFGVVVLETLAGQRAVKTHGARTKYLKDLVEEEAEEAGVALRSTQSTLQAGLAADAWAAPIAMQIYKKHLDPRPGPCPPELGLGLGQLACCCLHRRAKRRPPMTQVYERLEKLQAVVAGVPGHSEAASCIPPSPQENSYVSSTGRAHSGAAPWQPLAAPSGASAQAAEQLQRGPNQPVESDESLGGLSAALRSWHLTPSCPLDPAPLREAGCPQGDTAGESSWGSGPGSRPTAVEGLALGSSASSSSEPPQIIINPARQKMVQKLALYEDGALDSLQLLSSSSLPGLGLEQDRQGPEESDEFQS

[9] = target: T2, Serine/threonine-protein kinase ULK1 (Homo sapiens) (UniProt O75385); assay: Inhibition of ULK1 at 1 uM
T2 sequence (whole entry): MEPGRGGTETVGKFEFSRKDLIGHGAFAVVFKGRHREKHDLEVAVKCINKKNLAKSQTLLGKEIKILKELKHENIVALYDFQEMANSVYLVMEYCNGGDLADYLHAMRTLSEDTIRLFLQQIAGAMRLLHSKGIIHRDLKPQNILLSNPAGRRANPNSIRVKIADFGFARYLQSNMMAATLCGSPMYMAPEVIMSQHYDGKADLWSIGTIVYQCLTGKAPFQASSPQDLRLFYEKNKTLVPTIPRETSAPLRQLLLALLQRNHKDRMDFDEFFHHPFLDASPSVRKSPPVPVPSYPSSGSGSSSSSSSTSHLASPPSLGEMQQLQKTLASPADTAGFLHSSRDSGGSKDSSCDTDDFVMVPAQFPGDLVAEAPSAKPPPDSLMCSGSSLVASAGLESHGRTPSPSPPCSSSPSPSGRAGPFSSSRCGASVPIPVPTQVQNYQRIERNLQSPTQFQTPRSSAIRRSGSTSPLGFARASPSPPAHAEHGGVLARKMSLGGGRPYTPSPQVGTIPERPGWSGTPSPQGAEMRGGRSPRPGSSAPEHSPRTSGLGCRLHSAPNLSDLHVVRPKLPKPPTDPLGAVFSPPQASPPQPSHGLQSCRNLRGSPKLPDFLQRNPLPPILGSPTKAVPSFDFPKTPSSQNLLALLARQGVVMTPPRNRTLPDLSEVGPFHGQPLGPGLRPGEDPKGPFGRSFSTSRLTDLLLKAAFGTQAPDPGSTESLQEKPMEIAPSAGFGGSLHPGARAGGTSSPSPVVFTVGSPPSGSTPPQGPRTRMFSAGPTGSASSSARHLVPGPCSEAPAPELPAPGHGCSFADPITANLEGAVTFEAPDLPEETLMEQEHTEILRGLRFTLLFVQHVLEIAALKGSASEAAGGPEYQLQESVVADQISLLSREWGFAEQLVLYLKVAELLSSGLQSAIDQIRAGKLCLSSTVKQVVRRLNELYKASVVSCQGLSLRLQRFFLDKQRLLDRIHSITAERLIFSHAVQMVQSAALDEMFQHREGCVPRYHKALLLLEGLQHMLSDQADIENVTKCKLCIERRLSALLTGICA

Sequence of Serine/threonine-protein kinase PLK2 (Homo sapiens) (Q9NYY3 whole entry, looked up): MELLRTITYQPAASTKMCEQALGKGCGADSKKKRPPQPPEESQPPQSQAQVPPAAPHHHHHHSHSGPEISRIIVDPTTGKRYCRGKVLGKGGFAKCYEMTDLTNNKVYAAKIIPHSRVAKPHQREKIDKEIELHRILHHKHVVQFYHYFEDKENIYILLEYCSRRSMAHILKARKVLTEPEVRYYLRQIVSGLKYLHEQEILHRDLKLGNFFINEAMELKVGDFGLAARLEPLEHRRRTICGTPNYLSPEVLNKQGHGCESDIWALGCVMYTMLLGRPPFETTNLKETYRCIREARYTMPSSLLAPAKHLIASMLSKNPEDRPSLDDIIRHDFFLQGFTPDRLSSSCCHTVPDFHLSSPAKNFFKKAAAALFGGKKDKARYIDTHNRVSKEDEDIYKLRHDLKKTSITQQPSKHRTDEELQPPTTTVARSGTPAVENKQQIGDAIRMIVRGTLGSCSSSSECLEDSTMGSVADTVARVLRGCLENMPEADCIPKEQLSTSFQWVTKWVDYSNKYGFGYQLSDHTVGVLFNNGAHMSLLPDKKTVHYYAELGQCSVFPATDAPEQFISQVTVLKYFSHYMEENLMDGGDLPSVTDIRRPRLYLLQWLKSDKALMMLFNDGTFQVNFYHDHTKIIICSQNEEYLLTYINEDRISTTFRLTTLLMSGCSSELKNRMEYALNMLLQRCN

Row | SMILES | inhibition [1] | inhibition [2] | inhibition [3] | inhibition [4] | inhibition [5] | inhibition [6] | inhibition [7] | inhibition [8] | inhibition [9]
1 | CN1CCN(c2ccc(-c3cnc4c(c3)N(Cc3cc(Cl)ccc3Cl)CCN4)cn2)CC1 | < 50% | < 50% | < 50% | 97% | < 50% | < 50% | < 50% | < 50% | < 50%
2 | CN1CCN(c2ccc(-c3cnc4c(c3)N(Cc3cc(Cl)ccc3C(F)(F)F)CCN4)cn2)CC1 | < 50% | < 50% | < 50% | 99% | < 50% | < 50% | < 50% | < 50% | < 50%
3 | CN1CCN(c2ccc(-c3cnc4c(c3)N(Cc3c(F)ccc(F)c3Cl)CCN4)cn2)CC1 | < 50% | < 50% | < 50% | 97% | < 50% | < 50% | < 50% | < 50% | < 50%
4 | O=C(c1ccc(-c2cnc3c(c2)N(Cc2cc(Cl)ccc2C(F)(F)F)CCN3)cc1)N1CCC(N2CCCC2)CC1 |  | < 50% |  | 80.7% | < 50% | < 50% | < 50% |  | 
5 | COC1CCN(C(=O)c2ccc(-c3cnc4c(c3)N(Cc3cc(Cl)ccc3C(F)(F)F)CCN4)cc2)CC1 |  | < 50% |  | 95.5% | < 50% | < 50% | < 50% |  | 
6 | FC(F)(F)c1ccc(Cl)cc1CN1CCNc2ncc(-c3ccnc(N4CCNCC4)c3)cc21 | < 50% | < 50% | < 50% | 100% | < 50% | < 50% | < 50% | < 50% | < 50%
7 | CN1CCN(c2ccc(-c3cnc4c(c3)N(Cc3cc(F)ccc3F)CCN4)cn2)CC1 | < 50% | < 50% | < 50% | 96.8% | < 50% | < 50% | < 50% | < 50% | < 50%
8 | O=C(c1ccc(-c2cnc3c(c2)N(Cc2cc(Cl)ccc2C(F)(F)F)CCN3)cc1)N1CCCCC1 |  |  |  | 89.3% | < 50% | < 50% | < 50% |  | 
9 | CC(=O)N1CCN(c2cc(-c3cnc4c(c3)N(Cc3cc(Cl)ccc3C(F)(F)F)CCN4)ccn2)CC1 | 82% | < 50% | < 50% | 99% | < 50% | < 50% | < 50% | < 50% | < 50%
10 | O=C(O)c1ccc(-c2cnc3c(c2)N(Cc2cc(Cl)ccc2C(F)(F)F)CCN3)cc1 |  |  |  | 92.7% | < 50% | < 50% | 79.2% |  | 
